In ChEMBL document CHEMBL2169747, “Synthesis and biological properties of highly sequence-specific-alkylating N-methylpyrrole-N-methylimidazole polyamide conjugates” (J Med Chem, 2012):
Calls of active or inactive are those of the source. No cut-off for these calls is given here.

Tests used:
A549 [1] = assay: Antiangiogenic activity against human A549 cells; assay type: functional, cell-based
A549 [2] = assay: Downregulation of Q8N570 gene expression in human A549 cells at 26 nM after 12 hrs by microarray analysis relative to control; assay type: functional
In short: (§1)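 A549 cells (RPMI-1640, 10% heat-inactivated FBS, penicillin/streptomycin, 37 °C, 5% CO2) seeded at 4 × 10^5 per 60 mm dish. Exposed 12 h to conjugate at 21, 26, 34 or 100 nM in medium with 0.1% DMSO, against 0.1% DMSO control. Whole-genome (~25 000 genes) expression profiled by microarray.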

[3] = Cytotoxicity against human EBC1 cells assessed as cell growth inhibition after 48 hrs by microplate reader analysis; assay type: functional, cell-based; conditions: EBC-1, 48 h
In short: (§2)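 Medium was RPMI-1640 for EBC-1, A549 and DU145, and DMEM for PC-3, SK-N-SH and K562. Both media had 10% heat-inactivated FBS plus penicillin/streptomycin; cells were kept at 37 °C, 5% CO2. Cells were seeded at 5000/well and given compound from DMSO stock (final 0.1% DMSO) for 48 h. Viability was read by WST-8 colorimetry, absorbance at 450 and 600 nm, and IC50 determined.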

SK-N-SH = assay: Cytotoxicity against human SK-N-SH cells assessed as cell growth inhibition after 48 hrs by microplate reader analysis; assay type: functional, cell-based; in short: as §2
A549 [4] = assay: Downregulation of NP_940865.1 gene expression in human A549 cells at 26 nM after 12 hrs by microarray analysis relative to control; assay type: functional; in short: as §1
Nucleic Acid = assay: Induction of calf thymus DNA cleavage at 10 to 25 nM after 12 h by PAGE analysis; assay type: nucleic-acid assay; conditions: in the assay text read “208-bp PCR fragment DNA” for “calf thymus DNA”
In short: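 5′-Texas Red-labeled 208 bp PCR fragments alkylated in 5.0 mM sodium phosphate (pH 7.0) with 10% DMF, room temperature, 12 h. Quenched with calf thymus DNA and heated 95 °C for 5 min under neutral conditions. Recovered DNA in formamide loading dye, heated 95 °C 20 min, then run on 6% denaturing polyacrylamide gel with 6.0 M urea at 1.5 kV, 40 °C.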

A549 [5] = assay: Downregulation of DPYD gene expression in human A549 cells at 26 nM after 12 hrs by microarray analysis relative to control; assay type: functional
In short: (§3)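 A549 cells, 4 × 10^5 per 60 mm dish, were exposed to conjugate for 12 h in medium with 0.1% DMSO; vehicle control was 0.1% DMSO. Whole human genome (~25 000 genes) expression was profiled by microarray and expression compared with the control.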

A549 [6] = assay: Antitumor activity against human A549 cells xenografted in BALB/c-nu/nu mouse assessed as effect on tumor growth at 1.6 mg/kg, iv administered as liposomal conjugate for 14 days; assay type: functional, organism-based; design: dose 1.6 mg/kg
In short: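 Male BALB/c-nu/nu mice (5 weeks, 15−22 g) with subcutaneous right-subaxillary A549 or DU145 xenografts (3 × 10^6 cells/mouse), grouped by tumor size. Liposomes were made from a lipid film hydrated in water and bath-sonicated 2 h, giving 330 μg/mL conjugate in 17 mM lipid. A single 125 μL intravenous dose (41 μg/mouse) was given on day 0. Tumor size and weight were read every other day for 14 days. n = 5 or 6.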

A549 [7] = assay: Downregulation of Q9Y6Z5 gene expression in human A549 cells at 26 nM after 12 hrs by microarray analysis relative to control; assay type: functional; in short: as §1
K562 = assay: Cytotoxicity against human K562 cells assessed as cell growth inhibition after 48 hrs by microplate reader analysis; assay type: functional, cell-based; conditions: K562, 48 h; in short: as §2
A549 [8] = assay: Upregulation of HES2 gene expression in human A549 cells at 26 nM after 12 hrs by microarray analysis relative to control; assay type: functional
In short: (§4)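 4 ×10^5 A549 cells seeded per 60 mm dish and treated 12 h with conjugate (21, 26, 34 or 100 nM) in medium; control medium contained 0.1% DMSO, with conjugates added as 0.1% DMSO solutions. Whole human genome (~25 000 genes) expression profiled by microarray against the DMSO control. A549 culture: RPMI-1640 with 10% heat-inactivated FBS, penicillin/streptomycin, 37 °C, 5% CO2.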

DU-145 [9] = assay: Antiangiogenic activity against human DU145 cells; assay type: functional, cell-based
PC-3 = assay: Cytotoxicity against human PC3 cells assessed as cell growth inhibition after 48 hrs by microplate reader analysis; assay type: functional, cell-based; conditions: PC-3, 48 h; in short: as §2
DU-145 [10] = assay: Antitumor activity against human DU145 cells xenografted in BALB/c-nu/nu mouse assessed as effect on tumor growth at 0.50 mg/kg, ip for 14 days; assay type: functional, organism-based; design: dose 0.5 mg/kg
In short: (§5)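 Male BALB/c-nu/nu mice, 5 weeks old, 15−22 g. Cells were implanted subcutaneously in the right subaxillary region at 3 × 10^6 cells/mouse: 50 μL for A549, 100 μL for DU145, with HBSS and Matrigel used. Mice were grouped by tumor size. The naked conjugate was given intraperitoneally once on day 0 as 20 μL at 625 μg/mL in 100% DMSO (12.5 μg/mouse). Tumor size and weight were measured every other day for 14 days. n = 7 or 8.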

DU-145 [11] = assay: Cytotoxicity against human DU145 cells assessed as cell growth inhibition after 48 hrs by microplate reader analysis; assay type: functional, cell-based; conditions: DU-145, 48 h; in short: as §2
A549 [12] = assay: Antitumor activity against human A549 cells xenografted in BALB/c-nu/nu mouse assessed as effect on tumor growth at 0.50 mg/kg, ip for 14 days; assay type: functional, organism-based; design: dose 0.5 mg/kg; in short: as §5
A549 [13] = assay: Upregulation of MDM2 gene expression in human A549 cells at 26 nM after 12 hrs by microarray analysis relative to control; assay type: functional; in short: as §4
A549 [14] = assay: Upregulation of CDKN1A gene expression in human A549 cells at 26 nM after 12 hrs by microarray analysis relative to control; assay type: functional; in short: as §4
A549 [15] = assay: Downregulation of EPM2A gene expression in human A549 cells at 26 nM after 12 hrs by microarray analysis relative to control; assay type: functional; in short: as §3
A549 [16] = assay: Upregulation of BBC3 gene expression in human A549 cells at 26 nM after 12 hrs by microarray analysis relative to control; assay type: functional; in short: as §1
A549 [17] = assay: Cytotoxicity against human A549 cells assessed as cell growth inhibition after 48 hrs by microplate reader analysis; assay type: functional, cell-based; conditions: A549, 48 h; in short: as §2
A549 [18] = assay: Downregulation of GTDC1 gene expression in human A549 cells at 34 nM after 12 hrs by microarray analysis relative to control; assay type: functional; in short: as §3
A549 [19] = assay: Downregulation of ACTG gene expression in human A549 cells at 34 nM after 12 hrs by microarray analysis relative to control; assay type: functional; in short: as §3
A549 [20] = assay: Downregulation of LAMA2 gene expression in human A549 cells at 34 nM after 12 hrs by microarray analysis relative to control; assay type: functional; in short: as §3
A549 [21] = assay: Downregulation of RABGAP1L gene expression in human A549 cells at 34 nM after 12 hrs by microarray analysis relative to control; assay type: functional; in short: as §1
A549 [22] = assay: Downregulation of SMYD3 gene expression in human A549 cells at 34 nM after 12 hrs by microarray analysis relative to control; assay type: functional; in short: as §1
A549 [23] = assay: Downregulation of SIPA1L1 gene expression in human A549 cells at 34 nM after 12 hrs by microarray analysis relative to control; assay type: functional; in short: as §1
A549 [24] = assay: Downregulation of Q8N570 gene expression in human A549 cells at 34 nM after 12 hrs by microarray analysis relative to control; assay type: functional; in short: as §1

SMILES	Activity (A549 [1])	IC50 [3] [nM]	IC50 (SK-N-SH) [nM]	Activity (Nucleic Acid)	Activity (A549 [6])	IC50 (K562) [nM]	Activity (DU-145 [9])	IC50 (PC-3) [nM]	Activity (DU-145 [10])	IC50 (DU-145 [11]) [nM]	Activity (A549 [12])	IC50 (A549 [17]) [nM]	also measured
CC(=O)Nc1cn(C)c(C(=O)Nc2cc(C(=O)Nc3cc(C(=O)NCCC(=O)Nc4cc(C(=O)NCCCC(=O)Nc5cc(C(=O)NCCC(=O)Nc6cn(C)c(C(=O)Nc7ccc8[nH]c(C(=O)N9CC(CCl)c%10c9cc(O)c9ccccc%109)cc8c7)n6)n(C)c5)n(C)c4)n(C)c3)n(C)c2)n1 (racemic)	inactive	60.3	19.1	Active	inactive	9.12	inactive	12.6	inactive	6.03	inactive	25.7	fold change (FC) (A549 [2]): 0.283; fold change (FC) (A549 [4]): 0.322; fold change (FC) (A549 [5]): 0.115; fold change (FC) (A549 [7]): 0.356; fold change (FC) (A549 [8]): 9.4; fold change (FC) (A549 [13]): 8.1; fold change (FC) (A549 [14]): 8.2; fold change (FC) (A549 [15]): 0.353; fold change (FC) (A549 [16]): 9.4
CC(=O)Nc1cn(C)c(C(=O)Nc2cn(C)c(C(=O)Nc3cc(C(=O)NCCC(=O)Nc4cc(C(=O)NCCCC(=O)Nc5cn(C)c(C(=O)NCCC(=O)Nc6cn(C)c(C(=O)Nc7ccc8[nH]c(C(=O)N9CC(CCl)c%10c9cc(O)c9ccccc%109)cc8c7)n6)n5)n(C)c4)n(C)c3)n2)n1 (racemic)	inactive	170	40.7	Active	inactive	11.5	inactive	19.1	inactive	6.31	inactive	33.9	fold change (FC) (A549 [18]): 0.307; fold change (FC) (A549 [19]): 0.307; fold change (FC) (A549 [20]): 0.3; fold change (FC) (A549 [21]): 0.276; fold change (FC) (A549 [22]): 0.291; fold change (FC) (A549 [23]): 0.309; fold change (FC) (A549 [24]): 0.186
